Assay results reported in ChEMBL document CHEMBL1142992, “Discovery of diaryl imidazolidin-2-one derivatives, a novel class of muscarinic M3 selective antagonists (Part 1)” (J Med Chem, 2007).
One block for each molecule: values may come before it. The source made the active and inactive calls.

Columns and labels:
[1] = biological target: T1, Muscarinic acetylcholine receptor M2 (Homo sapiens, UniProt P08172); assay: Displacement of [3H]N-methyl-scopolamine from human muscarinic M2 receptor expressed in CHO K1 cells; type: cell-based
T1 sequence (P08172 whole entry): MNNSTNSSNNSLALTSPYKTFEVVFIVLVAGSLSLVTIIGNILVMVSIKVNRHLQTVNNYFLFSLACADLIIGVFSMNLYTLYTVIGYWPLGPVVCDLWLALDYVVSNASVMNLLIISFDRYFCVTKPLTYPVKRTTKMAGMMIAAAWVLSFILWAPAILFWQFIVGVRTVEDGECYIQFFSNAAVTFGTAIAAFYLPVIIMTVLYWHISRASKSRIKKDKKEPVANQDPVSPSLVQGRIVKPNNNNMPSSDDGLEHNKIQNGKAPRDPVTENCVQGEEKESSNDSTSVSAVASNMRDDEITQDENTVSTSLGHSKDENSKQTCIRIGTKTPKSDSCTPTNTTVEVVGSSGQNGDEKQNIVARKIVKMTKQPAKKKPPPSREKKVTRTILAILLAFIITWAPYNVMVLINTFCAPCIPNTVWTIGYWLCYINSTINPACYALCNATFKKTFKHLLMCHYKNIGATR
How it was run: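 Membranes from CHO-K1 cells expressing human M2 receptor, homogenized and stored at -80 °C, resuspended in 50 mM Tris-HCl pH 7.4, 2.5 mM MgCl2, 1 mM EDTA. [3H]-N-methyl scopolamine 0.1-0.3 nM; nonspecific binding with cold N-methyl scopolamine. 10-point curves in duplicate, 60 min at room temperature, filtration through GF/B, scintillation counting.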

[2] = biological target: T2, Muscarinic acetylcholine receptor M2 (Homo sapiens) (UniProt P08172); assay: Displacement of [3H]N-methyl-scopolamine from human muscarinic M2 receptor expressed in CHO K1 cells at 10 uM; type: cell-based
T2 sequence (whole entry): T1 sequence (P08172 whole entry)

Cytochrome P450 2C9 = Cytochrome P450 2C9 (Homo sapiens, UniProt P11712); assay: Inhibition of human CYP2C9 expressed in insect cells; type: ADME
Sequence of Cytochrome P450 2C9 (P11712 whole entry, canonical isoform): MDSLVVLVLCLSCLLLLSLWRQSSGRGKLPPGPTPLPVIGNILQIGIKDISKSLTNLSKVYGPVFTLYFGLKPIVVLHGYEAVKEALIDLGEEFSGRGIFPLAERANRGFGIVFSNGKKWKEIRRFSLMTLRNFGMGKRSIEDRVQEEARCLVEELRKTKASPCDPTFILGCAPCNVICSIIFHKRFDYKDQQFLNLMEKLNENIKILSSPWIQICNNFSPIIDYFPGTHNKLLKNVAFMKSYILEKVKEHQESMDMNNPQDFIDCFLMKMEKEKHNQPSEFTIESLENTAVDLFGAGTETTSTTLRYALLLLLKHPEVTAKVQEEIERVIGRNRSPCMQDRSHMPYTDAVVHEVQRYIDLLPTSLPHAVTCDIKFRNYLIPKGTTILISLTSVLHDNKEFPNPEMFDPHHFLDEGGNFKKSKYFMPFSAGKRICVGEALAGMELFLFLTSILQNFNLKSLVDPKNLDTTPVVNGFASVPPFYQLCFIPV
How it was run: (§1)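 Insect-cell microsomes expressing human CYP1A2, 2C9, 2C19, 2D6 or 3A4, each with an isoform-specific fluorogenic substrate in 0.35 M potassium phosphate pH 7.4. […] Inhibitor serially diluted; plates prewarmed 10 min at 37 °C. Reaction stopped with acetonitrile/Tris, read by fluorescence. IC50 from nonlinear regression. Positive controls: furafylline, sulfaphenazole, tranylcypromine, quinidine, ketoconazole.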

Cytochrome P450 2C19 = Cytochrome P450 2C19 (Homo sapiens, UniProt P33261); assay: Inhibition of human CYP2C19 expressed in insect cells; type: ADME; how it was run: as §1
Sequence of Cytochrome P450 2C19 (P33261 whole entry): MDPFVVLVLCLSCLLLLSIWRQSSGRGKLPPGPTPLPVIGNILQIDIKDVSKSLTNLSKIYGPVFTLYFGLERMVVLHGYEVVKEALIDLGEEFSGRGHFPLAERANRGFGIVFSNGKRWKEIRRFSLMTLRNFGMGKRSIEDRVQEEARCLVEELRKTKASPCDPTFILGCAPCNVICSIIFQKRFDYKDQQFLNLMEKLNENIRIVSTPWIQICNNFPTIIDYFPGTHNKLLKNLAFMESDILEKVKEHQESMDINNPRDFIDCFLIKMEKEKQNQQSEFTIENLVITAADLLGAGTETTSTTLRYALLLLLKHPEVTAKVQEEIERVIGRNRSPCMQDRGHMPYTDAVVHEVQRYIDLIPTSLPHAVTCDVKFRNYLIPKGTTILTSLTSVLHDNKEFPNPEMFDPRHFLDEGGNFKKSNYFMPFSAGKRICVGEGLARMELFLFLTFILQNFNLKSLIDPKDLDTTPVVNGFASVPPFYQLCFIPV

Cytochrome P450 2D6 = Cytochrome P450 2D6 (Homo sapiens, UniProt P10635); assay: Inhibition of human CYP2D6 expressed in insect cells; type: ADME; how it was run: as §1
Sequence of Cytochrome P450 2D6 (P10635 whole entry): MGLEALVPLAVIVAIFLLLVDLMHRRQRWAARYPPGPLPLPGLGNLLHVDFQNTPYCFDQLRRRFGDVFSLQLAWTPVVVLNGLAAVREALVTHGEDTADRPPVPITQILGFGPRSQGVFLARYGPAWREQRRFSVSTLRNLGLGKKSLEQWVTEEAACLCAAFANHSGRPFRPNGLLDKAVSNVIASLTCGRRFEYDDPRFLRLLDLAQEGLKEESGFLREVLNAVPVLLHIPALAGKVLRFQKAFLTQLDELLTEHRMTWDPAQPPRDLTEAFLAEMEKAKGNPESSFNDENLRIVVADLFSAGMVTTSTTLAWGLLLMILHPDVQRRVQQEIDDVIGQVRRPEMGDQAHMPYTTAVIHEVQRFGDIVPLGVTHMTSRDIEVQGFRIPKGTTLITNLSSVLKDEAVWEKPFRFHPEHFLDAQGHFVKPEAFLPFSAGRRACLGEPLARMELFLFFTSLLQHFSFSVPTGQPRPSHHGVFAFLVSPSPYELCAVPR

Cytochrome P450 3A4 = Cytochrome P450 3A4 (Homo sapiens, UniProt P08684); assay: Inhibition of human CYP3A4 expressed in insect cells; type: ADME; how it was run: as §1
Sequence of Cytochrome P450 3A4 (P08684 whole entry): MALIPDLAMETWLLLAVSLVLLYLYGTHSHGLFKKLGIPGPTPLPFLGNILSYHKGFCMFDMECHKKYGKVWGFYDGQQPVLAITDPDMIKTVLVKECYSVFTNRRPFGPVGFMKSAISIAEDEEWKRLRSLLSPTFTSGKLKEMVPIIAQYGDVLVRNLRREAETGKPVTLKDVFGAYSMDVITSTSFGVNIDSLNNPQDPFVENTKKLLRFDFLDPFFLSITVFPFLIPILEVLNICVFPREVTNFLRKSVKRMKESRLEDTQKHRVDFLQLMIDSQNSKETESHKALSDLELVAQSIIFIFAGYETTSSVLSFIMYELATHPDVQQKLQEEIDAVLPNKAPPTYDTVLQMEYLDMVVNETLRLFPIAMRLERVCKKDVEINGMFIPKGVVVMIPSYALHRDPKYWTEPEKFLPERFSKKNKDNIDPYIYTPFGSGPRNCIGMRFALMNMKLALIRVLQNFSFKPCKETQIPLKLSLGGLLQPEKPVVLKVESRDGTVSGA

[3] = biological target: T3, Muscarinic acetylcholine receptor M2 (Rattus norvegicus) (UniProt P10980); assay: Antagonist activity at muscarinic M2 receptor in rat left atria assessed as contraction of methacholine-induced relaxation upto 0.1 uM relative to EFS; type: functional
T3 sequence (whole entry): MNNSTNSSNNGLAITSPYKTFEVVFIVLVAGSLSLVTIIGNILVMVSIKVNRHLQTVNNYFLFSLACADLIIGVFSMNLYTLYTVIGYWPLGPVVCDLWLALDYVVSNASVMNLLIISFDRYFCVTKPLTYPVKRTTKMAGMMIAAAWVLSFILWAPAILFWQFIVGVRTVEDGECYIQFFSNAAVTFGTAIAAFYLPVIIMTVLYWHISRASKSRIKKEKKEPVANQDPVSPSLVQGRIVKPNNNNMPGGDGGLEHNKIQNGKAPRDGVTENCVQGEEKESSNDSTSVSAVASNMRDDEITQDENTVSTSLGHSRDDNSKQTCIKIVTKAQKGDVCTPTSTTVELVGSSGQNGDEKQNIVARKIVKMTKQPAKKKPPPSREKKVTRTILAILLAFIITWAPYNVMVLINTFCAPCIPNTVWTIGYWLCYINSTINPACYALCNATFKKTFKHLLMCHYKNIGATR
How it was run: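 Female rat left atrium in Krebs-Henseleit at 33 °C, resting tension 0.5 g, eserine 1 µM present. Paced by EFS at 1 Hz, 5 ms pulses, 1.5× threshold voltage to give a stable basal force. Methacholine concentration-response curves run alone or with antagonist at 0.01-0.1 µM. Response read as delta % of basal force of contraction; mean ± SEM, n = 6-7.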

[4] = Permeability across human Caco-2 cell membrane; type: ADME, cell-based
How it was run: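 Caco-2 monolayers grown 21 days on polycarbonate inserts. Integrity checked by TEER (1000 Ω) and sodium fluorescein leakage. Compound at 50 µM in 1% DMSO applied apically, 2 h at 37 °C. Apical and basolateral samples measured by LC-MS/MS. Papp = CbVb/(C0·A·t).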

[5] = Intrinsic clearance in rat liver microsomes; type: ADME, Microsome
How it was run: (§2)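 Human or rat liver microsomes at 0.5 mg/mL final, preincubated with 0.5 µM test compound in phosphate buffer pH 7.4 for 10 min at 37 °C. Clearance reported as mL/min/g liver.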

[6] = Intrinsic clearance in human liver microsomes; type: ADME, Microsome; how it was run: as §2
Cytochrome P450 1A2 = biological target: T4, Cytochrome P450 1A2 (Homo sapiens, UniProt P05177); assay: Inhibition of human CYP1A2 expressed in insect cells; type: ADME; how it was run: as §1
T4 sequence (P05177 whole entry): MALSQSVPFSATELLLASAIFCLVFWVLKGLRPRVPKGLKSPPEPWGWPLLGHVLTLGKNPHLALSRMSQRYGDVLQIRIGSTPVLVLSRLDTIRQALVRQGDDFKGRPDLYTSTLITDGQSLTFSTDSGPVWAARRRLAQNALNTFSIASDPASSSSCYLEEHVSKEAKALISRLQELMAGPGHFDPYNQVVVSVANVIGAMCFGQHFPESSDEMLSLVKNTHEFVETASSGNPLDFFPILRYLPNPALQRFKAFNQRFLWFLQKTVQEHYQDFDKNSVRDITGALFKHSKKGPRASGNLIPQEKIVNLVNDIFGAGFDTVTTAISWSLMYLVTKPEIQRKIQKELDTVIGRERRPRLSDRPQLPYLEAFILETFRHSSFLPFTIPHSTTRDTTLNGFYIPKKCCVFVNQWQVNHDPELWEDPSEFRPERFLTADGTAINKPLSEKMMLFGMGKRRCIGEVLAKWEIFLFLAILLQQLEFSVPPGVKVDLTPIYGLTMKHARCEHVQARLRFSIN

[7] = biological target: Muscarinic acetylcholine receptor M3 (Homo sapiens) (UniProt P20309); assay: Displacement of [3H]N-methyl-scopolamine from human muscarinic M3 receptor expressed in CHO K1 cells at 10 uM; type: cell-based
Sequence of Muscarinic acetylcholine receptor M3 (Homo sapiens) (P20309 whole entry, looked up): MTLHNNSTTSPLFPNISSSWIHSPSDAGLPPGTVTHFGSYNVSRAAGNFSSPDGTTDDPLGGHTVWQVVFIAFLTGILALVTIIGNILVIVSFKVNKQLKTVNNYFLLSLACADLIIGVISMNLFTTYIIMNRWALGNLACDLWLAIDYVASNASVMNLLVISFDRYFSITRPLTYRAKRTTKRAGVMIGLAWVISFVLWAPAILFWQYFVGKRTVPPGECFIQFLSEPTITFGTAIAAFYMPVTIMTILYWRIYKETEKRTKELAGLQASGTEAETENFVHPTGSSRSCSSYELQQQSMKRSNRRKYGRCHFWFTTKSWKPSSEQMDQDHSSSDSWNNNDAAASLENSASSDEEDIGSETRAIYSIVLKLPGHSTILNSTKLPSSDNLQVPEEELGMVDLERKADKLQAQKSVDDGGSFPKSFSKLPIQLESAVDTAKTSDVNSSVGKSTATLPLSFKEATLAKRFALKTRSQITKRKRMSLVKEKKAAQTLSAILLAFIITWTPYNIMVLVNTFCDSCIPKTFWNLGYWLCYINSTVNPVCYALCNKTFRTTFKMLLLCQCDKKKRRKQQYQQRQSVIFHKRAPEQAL

[8] = biological target: Muscarinic acetylcholine receptor M3 (Rattus norvegicus) (UniProt P08483); details: filed as antagonist
Sequence of Muscarinic acetylcholine receptor M3 (Rattus norvegicus) (P08483 whole entry, looked up): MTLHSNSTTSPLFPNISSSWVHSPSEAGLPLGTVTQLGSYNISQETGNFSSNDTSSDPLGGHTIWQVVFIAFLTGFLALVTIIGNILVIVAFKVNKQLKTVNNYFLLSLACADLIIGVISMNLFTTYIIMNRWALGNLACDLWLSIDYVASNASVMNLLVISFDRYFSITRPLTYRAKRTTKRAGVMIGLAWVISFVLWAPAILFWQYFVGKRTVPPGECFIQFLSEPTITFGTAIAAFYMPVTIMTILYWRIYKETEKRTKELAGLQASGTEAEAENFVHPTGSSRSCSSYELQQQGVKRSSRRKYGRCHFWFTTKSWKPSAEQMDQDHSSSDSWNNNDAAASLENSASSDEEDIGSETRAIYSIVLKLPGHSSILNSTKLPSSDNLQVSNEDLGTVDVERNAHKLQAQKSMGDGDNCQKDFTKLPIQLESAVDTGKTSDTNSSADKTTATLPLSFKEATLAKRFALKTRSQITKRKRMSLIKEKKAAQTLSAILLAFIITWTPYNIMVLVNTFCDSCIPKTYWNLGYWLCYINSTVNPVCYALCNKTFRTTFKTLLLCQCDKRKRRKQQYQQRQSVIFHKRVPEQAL

SMILES: O=C1NC(c2ccccc2)(C2CCCCC2)CN1C1CCN(Cc2cccc(Cl)c2)CC1 (stereo not drawn)
- Ki [1]: 0.515 µM (antagonist)

SMILES: O=C1N(C2CCN(Cc3ccccc3)CC2)CC(c2ccccc2)N1Cc1ccccc1 (stereo not drawn)
- Ki [1]: 0.629 µM (antagonist)

SMILES: O=C1NC(c2ccc(F)cc2)(c2ccc(F)cc2)CN1C1CCN(Cc2ccccc2)CC1
- IC50 (Cytochrome P450 2C9): 7 µM
- IC50 (Cytochrome P450 2C19): 12.9 µM
- IC50 (Cytochrome P450 2D6): 4.7 µM
- IC50 (Cytochrome P450 3A4): 91.9 µM
- Activity [3]: inactive
- Papp [4]: > 5 ×10⁻⁶ cm/s
- CLint scaled [5]: 2 mL/min/g
- CLint scaled [6]: 0.56 mL/min/g
- IC50 (Cytochrome P450 1A2): > 100 µM

SMILES: O=C1NC(c2ccccc2)(c2ccccc2)CN1C1CCN(Cc2cc(Cl)cc(Cl)c2)CC1
- inhibition [7]: < 50%

SMILES: O=C1NC(c2cccs2)(c2cccs2)CN1C1CCN(Cc2ccccc2)CC1
- Papp [4]: > 5 ×10⁻⁶ cm/s
- CLint scaled [5]: 23.7 mL/min/g
- CLint scaled [6]: 2.3 mL/min/g

SMILES: Cc1cccc(CN2CCC(N3CC(c4ccccc4)(C4CCCCC4)NC3=O)CC2)c1 (stereo not drawn)
- Ki [1]: 0.166 µM (antagonist)

SMILES: O=C(c1cccc(Cl)c1)N1CCC(N2CC(c3ccccc3)(c3ccccc3)NC2=O)CC1
- inhibition [7]: < 50%

SMILES: O=C1NC(c2ccc(F)cc2)(c2ccc(F)cc2)CN1C1CCN(Cc2cccc(F)c2)CC1
- IC50 (Cytochrome P450 2C9): 7.3 µM
- IC50 (Cytochrome P450 2C19): 17.4 µM
- IC50 (Cytochrome P450 2D6): 12 µM
- IC50 (Cytochrome P450 3A4): > 100 µM
- Papp [4]: > 5 ×10⁻⁶ cm/s
- CLint scaled [5]: 1.4 mL/min/g
- CLint scaled [6]: 0.78 mL/min/g
- IC50 (Cytochrome P450 1A2): > 100 µM

SMILES: CN1CCC(N2CC(c3ccccc3)(c3ccccc3)NC2=O)CC1
- Ki [1]: 2.92 µM (antagonist)

SMILES: Cc1ccc(O)c([C@H](CCN(C(C)C)C(C)C)c2ccccc2)c1
- pKb [8]: 8.86

SMILES: O=C1NC(C2CCCCC2)(C2CCCCC2)CN1C1CCN(Cc2ccccc2)CC1
- inhibition [7]: < 50%

SMILES: O=C1NC(c2ccccc2)(c2ccccc2)CN1C1CC2CCC(C1)N2Cc1ccccc1 (stereo not drawn)
- Ki [1]: 0.065 µM (antagonist)

SMILES: O=C1NC(c2ccccc2)(c2ccccc2)CN1C1CCN(CCc2ccccc2)CC1
- Ki [1]: 0.411 µM (antagonist)

SMILES: O=C1NC(c2ccccc2)(c2ccccc2)C(=O)N1C1CCN(Cc2ccccc2)CC1
- inhibition [2]: < 50%

Other lines, results leading:

- Ki [1]: 0.49 µM (antagonist)
SMILES: COc1ccc(CN2CCC(N3CC(c4ccccc4)(c4ccccc4)NC3=O)CC2)cc1

- inhibition [2]: < 50%
SMILES: O=C1NC(c2ccccc2)(c2ccccc2)CN1C1CCN(Cc2cccc(OC(F)(F)F)c2)CC1

- inhibition [2]: < 50%
SMILES: O=C1NC(c2ccccc2)(c2ccccc2)CN1C1CCN(Cc2c[nH]cn2)CC1

- inhibition [2]: < 50%
SMILES: N#Cc1cccc(CN2CCC(N3CC(c4ccccc4)(c4ccccc4)NC3=O)CC2)c1

- inhibition [7]: < 50%
SMILES: C#CCN1CCC(N2CC(c3ccccc3)(c3ccccc3)NC2=O)CC1

- Ki [1]: 0.296 µM (antagonist)
SMILES: O=C1NC(c2ccccc2)(c2ccccc2)CN1C1CCN(Cc2ccc(Cl)cc2)CC1

- Ki [1]: 0.328 µM (antagonist)
SMILES: O=C1NC(c2ccccc2)(c2ccccc2)CN1C1CCN(CCOc2ccccc2)CC1
